In ChEMBL document CHEMBL4196108, “5-Aroylindoles Act as Selective Histone Deacetylase 6 Inhibitors Ameliorating Alzheimer's Disease Phenotypes” (J Med Chem, 2018):
Calls of active or inactive are those of the source. The rule behind the calls is not given here.

How the values were obtained:
Mus musculus = test: Toxicity in Balb/c mouse assessed as increase in body weight at 100 to 1000 mg/kg/day, ip administered for 6 days followed by 1 week recovery; format: organism-based; settings: in vivo
Method in brief: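 Male Balb/c mice given 100, 500 or 1000 mg/kg/day i.p. for 6 days, then 1 week recovery; six vehicle-injected mice as controls. Body weight and survival recorded daily.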

[1] = target: T1, Protein deacetylase HDAC6 (Mus musculus) (UniProt Q9Z2V5); test: Inhibition of HDAC6 binding to HSP90 in mouse Neuro-2a cells transfected with pCAX FLAG APP and pRK5-EGFP-Tau P301L plasmids at 1 uM after 24 hrs by coimmunoprecipitation analysis; format: cell-based
T1 sequence (whole entry): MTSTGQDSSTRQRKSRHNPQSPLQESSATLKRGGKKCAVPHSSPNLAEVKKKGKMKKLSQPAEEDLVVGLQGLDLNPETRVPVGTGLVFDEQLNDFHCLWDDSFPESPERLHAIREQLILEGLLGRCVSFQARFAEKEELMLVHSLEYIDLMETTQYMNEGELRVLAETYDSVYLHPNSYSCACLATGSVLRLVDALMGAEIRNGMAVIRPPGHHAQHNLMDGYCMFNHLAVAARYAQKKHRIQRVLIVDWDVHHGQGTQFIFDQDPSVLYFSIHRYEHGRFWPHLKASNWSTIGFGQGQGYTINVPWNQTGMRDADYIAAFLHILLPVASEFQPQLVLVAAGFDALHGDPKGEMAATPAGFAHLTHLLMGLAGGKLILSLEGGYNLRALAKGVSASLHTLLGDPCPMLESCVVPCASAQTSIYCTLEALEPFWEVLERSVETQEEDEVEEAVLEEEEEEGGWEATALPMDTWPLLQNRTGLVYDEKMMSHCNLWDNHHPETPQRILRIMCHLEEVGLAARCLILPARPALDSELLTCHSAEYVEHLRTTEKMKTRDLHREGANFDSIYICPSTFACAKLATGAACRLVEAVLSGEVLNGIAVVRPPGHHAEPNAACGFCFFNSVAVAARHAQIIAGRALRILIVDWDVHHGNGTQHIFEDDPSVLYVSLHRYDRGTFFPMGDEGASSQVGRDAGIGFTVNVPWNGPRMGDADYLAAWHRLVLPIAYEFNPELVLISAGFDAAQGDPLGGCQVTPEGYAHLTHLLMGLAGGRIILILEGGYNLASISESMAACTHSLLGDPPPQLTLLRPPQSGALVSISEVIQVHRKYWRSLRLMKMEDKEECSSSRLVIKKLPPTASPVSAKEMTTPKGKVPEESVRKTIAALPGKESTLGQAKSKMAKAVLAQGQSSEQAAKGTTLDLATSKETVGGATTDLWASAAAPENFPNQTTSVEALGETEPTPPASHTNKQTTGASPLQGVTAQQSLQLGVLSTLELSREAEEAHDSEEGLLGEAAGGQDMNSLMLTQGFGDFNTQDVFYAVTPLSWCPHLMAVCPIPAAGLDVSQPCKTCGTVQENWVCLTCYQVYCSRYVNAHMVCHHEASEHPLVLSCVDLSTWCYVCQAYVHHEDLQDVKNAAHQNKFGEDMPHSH
Method in brief: (§1)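 SH-SY5Y and Neuro-2a cells cotransfected 24 h with APP695/Tau P301L plasmids, treated 24 h at 1 µM (ACY-1215 reference). 30 µg lysate immunoprecipitated overnight at 4 °C with anti-HDAC6 or anti-acetyl-lysine antibodies plus protein A/G beads, run on 8% SDS-PAGE, probed for Hsp90; Hsp70 by immunoblot. Three independent experiments.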

[2] = target: T2, Protein deacetylase HDAC6 (Homo sapiens) (UniProt Q9UBN7); test: Inhibition of HDAC6 in human SH-SY5Y cells transfected with pCAX FLAG APP and pRK5-EGFP-Tau P301L plasmids assessed as suppression of phosphorylated tau P301L mutant-induced apoptosis by measuring accumulation at sub-G1 phase at 0.1 uM after 24 hrs by propidium iodide staining-based flow cytometry (reference value: 22.01%); format: cell-based; design: scale not given: the % may be the effect or the level left
T2 sequence (whole entry): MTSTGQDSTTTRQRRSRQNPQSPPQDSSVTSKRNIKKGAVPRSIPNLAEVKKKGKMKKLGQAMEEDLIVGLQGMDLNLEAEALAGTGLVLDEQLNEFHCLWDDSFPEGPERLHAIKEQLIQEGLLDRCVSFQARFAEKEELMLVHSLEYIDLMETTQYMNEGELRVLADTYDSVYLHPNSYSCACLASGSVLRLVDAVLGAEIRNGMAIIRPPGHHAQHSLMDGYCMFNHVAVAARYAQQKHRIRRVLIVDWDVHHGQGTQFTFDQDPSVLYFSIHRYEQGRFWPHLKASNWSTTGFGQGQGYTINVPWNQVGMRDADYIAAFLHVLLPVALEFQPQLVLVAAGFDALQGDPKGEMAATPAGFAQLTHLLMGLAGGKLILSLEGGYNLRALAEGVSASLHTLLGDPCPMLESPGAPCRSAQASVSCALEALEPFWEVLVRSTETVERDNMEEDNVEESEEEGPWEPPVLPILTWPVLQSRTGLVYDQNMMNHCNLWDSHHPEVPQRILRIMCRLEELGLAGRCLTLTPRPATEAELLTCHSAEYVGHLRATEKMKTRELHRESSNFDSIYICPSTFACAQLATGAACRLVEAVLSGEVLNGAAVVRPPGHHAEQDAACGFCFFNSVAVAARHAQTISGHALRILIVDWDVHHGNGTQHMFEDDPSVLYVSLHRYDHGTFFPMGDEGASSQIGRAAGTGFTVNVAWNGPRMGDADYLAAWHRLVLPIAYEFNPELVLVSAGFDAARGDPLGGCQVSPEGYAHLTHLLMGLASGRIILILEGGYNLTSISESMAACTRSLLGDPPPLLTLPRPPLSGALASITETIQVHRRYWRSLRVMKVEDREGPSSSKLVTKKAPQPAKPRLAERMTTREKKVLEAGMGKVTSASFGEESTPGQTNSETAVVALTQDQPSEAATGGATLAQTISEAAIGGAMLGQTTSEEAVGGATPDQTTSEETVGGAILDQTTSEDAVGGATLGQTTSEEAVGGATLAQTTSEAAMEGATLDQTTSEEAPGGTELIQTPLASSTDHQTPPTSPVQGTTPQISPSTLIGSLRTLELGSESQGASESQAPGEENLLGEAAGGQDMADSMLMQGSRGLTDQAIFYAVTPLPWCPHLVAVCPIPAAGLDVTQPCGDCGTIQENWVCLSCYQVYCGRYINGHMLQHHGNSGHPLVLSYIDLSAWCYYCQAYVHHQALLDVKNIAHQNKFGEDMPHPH

[3] = Toxicity in Balb/c mouse assessed as survival rate at 500 mg/kg, ip qd administered for 6 days followed by 1 week recovery (reference value: 100%); format: organism-based; settings: in vivo
[4] = target: T2, Protein deacetylase HDAC6 (Homo sapiens); test: Inhibition of HDAC6 in human SH-SY5Y cells transfected with pCAX FLAG APP and pRK5-EGFP-Tau P301L plasmids assessed as increase in HSP70 protein expression at 1 uM after 24 hrs by Western blot analysis; format: cell-based; method in brief: as §1
[5] = Ratio of drug level in brain to plasma in Sprague-Dawley rat at 50 mg/kg, po after 3 hrs; format: ADME, organism-based; settings: read-out: BPR

COc1ccc(C(=O)c2ccc3c(ccn3Cc3ccc(C(=O)NO)cc3)c2)cc1
Activity (Mus musculus): Non-Toxic | inhibition [1]: Active | Activity [2]: 13.5% | survival [3]: 100% | inhibition [4]: Active | Kp at 3 h [5]: 0.86
